The target of assay [1] is RmtA (Emericella nidulans, UniProt Q5VLE3). The assay can be described thus: Inhibition of Aspergillus nidulans RmtA. In short, it runs like this:
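Enzyme was GST-RmtA fusion expressed in E. coli BL21 and glutathione-affinity purified (500 ng), preincubated with compound for 15 min at room temperature. Then 20 µg chicken erythrocyte core histones and 0.55 µCi [3H]AdoMet were added, 30 min at 30 °C. Stopped with 25% TCA, filtered, counted by liquid scintillation.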

For assay [2], the target named is Protein arginine N-methyltransferase 1 (Homo sapiens) (UniProt Q99873). The assay can be described thus: Inhibition of human recombinant PRMT1 assessed as nuclear ribonucleoprotein Npl3p methylation at 100 uM. In short, it runs like this: (§1)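 Recombinant enzymes (0.2 µg) with substrate (0.5 µg: Npl3p for PRMT1, PABP1 for CARM1, histone H3 for SET7), 0.5 µM [3H]AdoMet and 100 µM compound in PBS pH 7.4 with 3.3% v/v DMSO, 90 min at 30 °C. Products separated by 10% SDS-PAGE, transferred to PVDF, detected by fluorography on film overnight.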
Sequence of Protein arginine N-methyltransferase 1 (Homo sapiens) (Q99873 whole entry, looked up): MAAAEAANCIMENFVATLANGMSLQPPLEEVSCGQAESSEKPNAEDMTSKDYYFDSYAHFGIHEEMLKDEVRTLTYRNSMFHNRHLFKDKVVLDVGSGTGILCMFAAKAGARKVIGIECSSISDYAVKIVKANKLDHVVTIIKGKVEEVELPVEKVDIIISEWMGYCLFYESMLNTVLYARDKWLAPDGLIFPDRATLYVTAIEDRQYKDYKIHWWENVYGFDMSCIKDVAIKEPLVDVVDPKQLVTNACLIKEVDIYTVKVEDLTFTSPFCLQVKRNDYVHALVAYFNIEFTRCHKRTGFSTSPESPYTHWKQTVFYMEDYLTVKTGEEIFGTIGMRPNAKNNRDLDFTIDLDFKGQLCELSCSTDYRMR

Assay [3] addresses T1, Histone-arginine methyltransferase CARM1 (Homo sapiens) (UniProt Q86X55).
T1 sequence (whole entry): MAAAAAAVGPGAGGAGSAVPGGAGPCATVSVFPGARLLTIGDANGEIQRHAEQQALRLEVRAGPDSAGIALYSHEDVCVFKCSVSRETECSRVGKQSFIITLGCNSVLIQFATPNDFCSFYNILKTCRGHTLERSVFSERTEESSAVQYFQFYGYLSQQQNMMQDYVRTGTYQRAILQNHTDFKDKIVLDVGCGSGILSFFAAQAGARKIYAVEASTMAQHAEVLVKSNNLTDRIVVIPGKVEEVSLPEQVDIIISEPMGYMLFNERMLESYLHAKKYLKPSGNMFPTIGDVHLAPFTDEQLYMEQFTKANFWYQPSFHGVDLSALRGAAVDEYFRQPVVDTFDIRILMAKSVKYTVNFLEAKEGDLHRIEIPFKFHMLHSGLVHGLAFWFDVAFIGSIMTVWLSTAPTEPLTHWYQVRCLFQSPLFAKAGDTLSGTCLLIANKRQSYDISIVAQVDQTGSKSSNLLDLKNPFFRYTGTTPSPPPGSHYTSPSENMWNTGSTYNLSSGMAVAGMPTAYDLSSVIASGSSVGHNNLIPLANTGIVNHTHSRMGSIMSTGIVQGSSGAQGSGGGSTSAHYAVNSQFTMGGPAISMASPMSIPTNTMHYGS
The assay can be described thus: Inhibition of human recombinant CARM1 assessed as poly(A) binding protein 1 methylation at 100 uM. The gist of the method:
as §1

Assay [4] deals with T2, Histone-lysine N-methyltransferase SETD7 (Homo sapiens) (UniProt Q8WTS6).
T2 sequence (whole entry): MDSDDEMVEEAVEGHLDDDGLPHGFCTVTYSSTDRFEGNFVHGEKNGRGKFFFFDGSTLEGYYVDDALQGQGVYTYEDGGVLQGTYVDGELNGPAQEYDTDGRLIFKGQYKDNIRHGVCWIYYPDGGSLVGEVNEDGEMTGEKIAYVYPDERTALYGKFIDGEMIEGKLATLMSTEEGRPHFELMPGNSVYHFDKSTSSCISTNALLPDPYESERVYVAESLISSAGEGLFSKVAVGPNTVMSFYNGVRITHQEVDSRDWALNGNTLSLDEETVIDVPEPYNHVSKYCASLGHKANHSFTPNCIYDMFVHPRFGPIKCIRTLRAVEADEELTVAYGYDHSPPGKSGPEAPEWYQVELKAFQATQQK
The assay can be described thus: Inhibition of human recombinant SET7 assessed as histone H3 protein methylation at 100 uM. In short, it runs like this:
as §1

Assay [5] relates to U-937. The assay can be described thus: Inhibition of histone H3K4 methylation in human U937 cells at 50 uM after 24 hrs. In kind it is functional, cell-based. The gist of the method:
(§2)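 U937 cells treated at 50 µM for 24 h. Histones extracted with Triton buffer, then 0.2 M HCl overnight at 4 °C. 3–10 µg run on 15% SDS-PAGE and immunoblotted with anti-monomethyl-H3K4, monomethyl-H4R3 or dimethyl-H3R17 (1:500, overnight 4 °C), ECL detection. Loading controls: total H4 (H3K4), Ponceau Red (Arg marks).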

In assay [6] the test system is U-937. The assay can be described thus: Inhibition of histone H4R3 methylation in human U937 cells at 50 uM after 24 hrs. In kind it is functional, cell-based. The gist of the method:
as §2

The subject of assay [7] is U-937. The assay can be described thus: Inhibition of histone H3R17 methylation in human U937 cells at 50 uM after 24 hrs. In kind it is functional, cell-based. In short, it runs like this:
as §2

Calls of active or inactive are those of the source.

A word on the IC50: it is the concentration at which inhibition is half-maximal. A lower IC50 goes with higher potency.

Sequence of RmtA (Q5VLE3 whole entry, the tested form may be a part): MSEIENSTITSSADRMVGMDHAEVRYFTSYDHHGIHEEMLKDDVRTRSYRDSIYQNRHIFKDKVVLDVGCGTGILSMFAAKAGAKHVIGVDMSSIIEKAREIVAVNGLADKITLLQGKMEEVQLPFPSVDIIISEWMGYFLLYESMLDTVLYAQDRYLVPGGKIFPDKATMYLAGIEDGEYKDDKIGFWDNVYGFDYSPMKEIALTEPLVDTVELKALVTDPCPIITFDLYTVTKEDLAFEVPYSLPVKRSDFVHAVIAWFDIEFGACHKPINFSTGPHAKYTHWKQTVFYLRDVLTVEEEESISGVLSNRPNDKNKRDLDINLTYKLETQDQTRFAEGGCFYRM

In assay [1], `O=C(/C=C/c1ccc(O)c(Br)c1)c1cccc(C(=O)/C=C/c2ccc(O)c(Br)c2)c1` registered a 50% inhibitory concentration (IC50) of 59 µM. The result in assay [2] and in assay [4] was inactive. The result in assay [3], in assay [5], in assay [6] and in assay [7] was Active.
On to `O=C(/C=C/c1c(Br)cc(O)cc1Br)/C=C/c1c(Br)cc(O)cc1Br`, for which, in assay [1], it took 215 µM to reach half-maximal inhibition (IC50). Further, the result in assay [2], in assay [5], in assay [6] and in assay [7] was Active. Besides, the result in assay [4] was inactive.
For the molecule `O=C(CCC(=O)Nc1cc(Br)c(O)c(Br)c1)Nc1cc(Br)c(O)c(Br)c1`, the IC50 in assay [1] came out at 156 µM. The result in assay [6] and in assay [7] was Active.
In the case of `CN1C/C(=C\c2ccc(O)c(Br)c2)C(=O)/C(=C/c2cc(Br)c(O)c(Br)c2)C1`, inhibition in assay [1] was half-maximal at 123 µM (IC50). For the same molecule, the result in assay [5], in assay [6] and in assay [7] was Active.
Regarding `O=C1/C(=C/c2ccc(O)c(Br)c2)COC/C1=C\c1ccc(O)c(Br)c1`, in assay [1], the half-maximal inhibitory concentration (IC50) amounted to 132 µM. For the same molecule, the result in assay [2] and in assay [4] was inactive. In addition, the result in assay [3], in assay [5], in assay [6] and in assay [7] was Active.
Take `CN1C2CCC1/C(=C\c1cc(Br)c(O)c(Br)c1)C(=O)/C2=C/c1cc(Br)c(O)c(Br)c1`: it took 84 µM to reach half-maximal inhibition in assay [1] (IC50). The result in assay [5], in assay [6] and in assay [7] was Active.
Consider `O=C(/C=C/c1ccc(O)c(Br)c1)c1ccc(C(=O)/C=C/c2ccc(O)c(Br)c2)cc1`, for which inhibition in assay [1] was half-maximal at 47 µM (IC50). The outcome in assay [2] and in assay [4] was inactive. In addition, the result in assay [3], in assay [6] and in assay [7] was Active.
In assay [1], `O=C1/C(=C/c2cc(Br)c(O)c(Br)c2)Cc2ccccc2/C1=C\c1cc(Br)c(O)c(Br)c1` displayed a concentration for half-maximal inhibition (IC50) of 37 µM. Further, the result in assay [5], in assay [6] and in assay [7] was Active.
As to `CC(C)(C(=O)/C=C/c1cc(Br)c(O)c(Br)c1)C(=O)/C=C/c1cc(Br)c(O)c(Br)c1`, in assay [1], the IC50 came out at 156 µM. Further, the outcome in assay [6] and in assay [7] was Active.
As for `CN1C/C(=C\c2ccc(O)c(Br)c2)C(=O)/C(=C/c2ccc(O)c(Br)c2)C1`, the midpoint of inhibition in assay [1], the IC50, lay at 162 µM. For the same molecule, the outcome in assay [5], in assay [6] and in assay [7] was Active.
The molecule `O=C(NCCCNC(=O)c1cc(Br)c(O)c(Br)c1)c1cc(Br)c(O)c(Br)c1` returned an IC50 in assay [1] of 75.4 µM. In addition, the outcome in assay [6] and in assay [7] was Active.
The molecule `Cc1cc(/C=C/C(=O)/C=C/c2cc(C)c(O)c(C)c2)cc(C)c1O` yielded an IC50 in assay [1] of 206 µM. Also, the outcome in assay [5], in assay [6] and in assay [7] was Active.
With `O=C(Nc1ccc(NC(=O)c2cc(Br)c(O)c(Br)c2)cc1)c1cc(Br)c(O)c(Br)c1`, in assay [1], the midpoint of inhibition, the IC50, lay at 122 µM. Besides, the outcome in assay [2], in assay [3], in assay [4], in assay [6] and in assay [7] was Active.
For `O=C(/C=C/c1ccc(O)c(F)c1)/C=C/c1ccc(O)c(F)c1`, the half-maximal inhibitory concentration (IC50) in assay [1] turned out to be 169 µM. In addition, the result in assay [5], in assay [6] and in assay [7] was Active.
In turn, `O=C(/C=C/c1cc(Br)c(O)c(Br)c1)c1ccccc1` had a half-inhibitory concentration (IC50) in assay [1] of 115 µM. Moreover, the outcome in assay [5], in assay [6] and in assay [7] was Active.
`O=C(/C=C/c1ccc(O)c(Br)c1)CC(=O)/C=C/c1ccc(O)c(Br)c1` returned an IC50 in assay [1] of 109 µM. Also, the outcome in assay [2] and in assay [4] was inactive. Also, the outcome in assay [3], in assay [6] and in assay [7] was Active.
`O=C(/C=C/c1ccc(O)cc1Br)/C=C/c1ccc(O)cc1Br` yielded an IC50 in assay [1] of 114 µM. Further, the outcome in assay [5], in assay [6] and in assay [7] was Active.
`O=C(/C=C/c1c(O)cc(Br)cc1Br)/C=C/c1c(O)cc(Br)cc1Br` registered a 50% inhibitory concentration (IC50) in assay [1] of 238 µM. Moreover, the result in assay [2], in assay [5], in assay [6] and in assay [7] was Active. Besides, the outcome in assay [4] was inactive.
On to `O=C(NCCCCNC(=O)c1cc(Br)c(O)c(Br)c1)c1cc(Br)c(O)c(Br)c1`, for which, in assay [1], the IC50 came out at 616 µM. Also, the result in assay [6] and in assay [7] was Active.
In the case of `O=C(NCCNC(=O)c1cc(Br)c(O)c(Br)c1)c1cc(Br)c(O)c(Br)c1`, in assay [1], the half-maximal inhibitory concentration (IC50) is 89.7 µM. In addition, the outcome in assay [6] and in assay [7] was Active.
Take `O=C(/C=C/c1ccc(O)c([N+](=O)[O-])c1)/C=C/c1ccc(O)c([N+](=O)[O-])c1`: the 50% inhibitory concentration (IC50) in assay [1] came to 249 µM. Moreover, the result in assay [5], in assay [6] and in assay [7] was Active.
`O=C(CCCC(=O)Nc1cc(Br)c(O)c(Br)c1)Nc1cc(Br)c(O)c(Br)c1`: half-maximal inhibition in assay [1] (IC50) was put at 173 µM. For the same molecule, the result in assay [6] and in assay [7] was Active.
`O=C(CC(=O)Nc1cc(Br)c(O)c(Br)c1)Nc1cc(Br)c(O)c(Br)c1` had a 50% inhibitory concentration (IC50) in assay [1] of 102 µM. In addition, the outcome in assay [6] and in assay [7] was Active.
As for `O=C(/C=C/c1ccc(O)c(C(=O)O)c1)/C=C/c1ccc(O)c(C(=O)O)c1`, the 50% inhibitory concentration (IC50) in assay [1] worked out at 55 µM. The result in assay [5], in assay [6] and in assay [7] was Active.
For the molecule `O=C(/C=C/c1ccc(O)c(Br)c1)c1ccccc1`, the IC50 in assay [1] stood at 190 µM. Besides, the result in assay [5], in assay [6] and in assay [7] was Active.
Regarding `O=C(Nc1cc(Br)c(O)c(Br)c1)C(=O)Nc1cc(Br)c(O)c(Br)c1`, in assay [1], it took 32.6 µM to reach half-maximal inhibition (IC50). The result in assay [6] and in assay [7] was Active.
Consider `O=C1/C(=C/c2cc(Br)c(O)c(Br)c2)CN(Cc2ccccc2)C/C1=C\c1cc(Br)c(O)c(Br)c1`, for which, in assay [1], the 50% inhibitory concentration (IC50) was found to be 210 µM. The outcome in assay [5], in assay [6] and in assay [7] was Active.

Values taken from ChEMBL document CHEMBL1144710, “epigenetic multiple ligands: mixed histone/protein methyltransferase, acetyltransferase, and class III deacetylase (sirtuin) inhibitors” (J Med Chem, 2008).
